ChEMBL document CHEMBL3612064, “Oxidative Reactivities of 2-Furylquinolines: Ubiquitous Scaffolds in Common High-Throughput Screening Libraries” (J Med Chem, 2015)
Where “and” joins values, the source holds several entries; their conditions need not be identical. Equal values may be shown once. Each block holds one compound with its values, some of them ahead of it. Calls of active or inactive are those of the source. The rule behind the calls is not given here.

How the values were obtained:
[1] = Stability in DMSO solution assessed as parent compound remaining at 10 mM incubated for 38 days exposed to laboratory air by HPLC method
[2] = Drug metabolism assessed as oxidative compound decompostion after irradiation with visible light under oxygen-saturated environment in presence of rose bengal photosensitizer using compound-1 by LC/MS method; assay type: physicochemical
[3] = target: T1, DNA dC->dU-editing enzyme APOBEC-3G (Homo sapiens, UniProt Q9HC16); assay: Inhibition of APOBEC3G (unknown origin) assessed as remaining enzyme activity at 200 uM using ssDNA oligomer 5'-6-FAM-AAA-TAT-TCC-CTA-ATA-GAT-AAT-GTG-A-TAMRA-3' by fluorescence-based deamination assay
Outline: (§1)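 Recombinant A3G was expressed and purified. A freshly prepared DMSO stock (day 0) was tested in dose response up to 200 μM. The read-out was the fluorescence-based ssDNA C-to-U deamination assay with a 5'-6-FAM/3'-TAMRA oligo, detected after uracil DNA glycosylase processing. Performed in triplicate, mean ± SD.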

[4] = Drug metabolism assessed as compound formation using compound-1 by LC-MS method; assay type: physicochemical
Outline: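 10 mM DMSO stocks were gently shaken at 25 °C open to air and analysed on day 38 by LC-MS. The LC-MS used a C18 column (0.5 × 150 mm, 5 μm) at 15 μL/min with trifluoroacetic and formic acid modifiers, and an ion-trap MS in positive-ion mode. Decomposition products were scored as detected or not detected.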

[5] = target: T1, DNA dC->dU-editing enzyme APOBEC-3G; assay: Inhibition of APOBEC3G (unknown origin) using ssDNA oligomer 5'-6-FAM-AAA-TAT-TCC-CTA-ATA-GAT-AAT-GTG-A-TAMRA-3' by fluorescence-based deamination assay
Outline: as §1

[6] = Drug metabolism in DMSO solution assessed as compound formation incubated for 38 days exposed to laboratory air by LC/MS method; assay type: physicochemical; details: 912 h
[7] = Drug level assessed as compound formation using compound-1 in DMSO incubated for 16 months by 1H and 13C NMR method; assay type: physicochemical; details: 11688 h
[8] = target: T1, DNA dC->dU-editing enzyme APOBEC-3G; assay: Inhibition of APOBEC3G (unknown origin) assessed as reduction enzyme efficiency at 200 uM using ssDNA oligomer 5'-6-FAM-AAA-TAT-TCC-CTA-ATA-GAT-AAT-GTG-A-TAMRA-3' by fluorescence-based deamination assay
Outline: as §1

[9] = Drug metabolism assessed as formation of oxidative decomposition products by LC-MS method; assay type: physicochemical
[10] = Drug level assessed as compound formation using compound-1 in DMSO incubated for 16 months by LC-MS method; assay type: physicochemical; details: 11688 h
[11] = Drug level assessed as compound formation using compound-1 in DMSO incubated for 16 months by IR method; assay type: physicochemical; details: 11688 h
[12] = Toxicity against HEK293T cells assessed as cell viability at 50 uM incubated for 5 days; assay type: cell-based, HEK-293T; details: human, read-out: Activity
[13] = target: T1, DNA dC->dU-editing enzyme APOBEC-3G; assay: Inhibition of APOBEC3G (unknown origin) assessed as remaining enzyme activity at 200 uM incubated for […] using ssDNA oligomer 5'-6-FAM-AAA-TAT-TCC-CTA-ATA-GAT-AAT-GTG-A-TAMRA-3' by fluorescence-based deamination assay
[14] = target: T1, DNA dC->dU-editing enzyme APOBEC-3G; assay: Inhibition of APOBEC3G (unknown origin) assessed as remaining enzyme activity at 200 uM incubated for 38 days using ssDNA oligomer 5'-6-FAM-AAA-TAT-TCC-CTA-ATA-GAT-AAT-GTG-A-TAMRA-3' by fluorescence-based deamination assay
Outline: (§2)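 A DMSO stock of the compound was aged in a closed microcentrifuge tube at 20-22 °C on the bench. The same stock was re-tested against recombinant A3G in dose response up to 200 μM at days 3, 21, 38 and 72. The assay was the fluorescence-based C-to-U deamination assay on a 6-FAM/TAMRA ssDNA oligo, with uracil DNA glycosylase in the read-out. Triplicates, mean ± SD.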

[15] = target: DNA dC->dU-editing enzyme APOBEC-3A (Homo sapiens, UniProt P31941); assay: Inhibition of APOBEC3A (unknown origin) by fluorescence-based ssDNA C-to-U deaminase assay
Outline: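 Recombinant purified A3A was tested in dose-response up to 200 μM, with compound from DMSO stock. C-to-U deamination was read by fluorescence from the 6-FAM/TAMRA-labelled probe in a coupled uracil DNA glycosylase step, and IC50 was taken from the dose-response curve.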

[16] = Drug metabolism assessed as oxidative compound decompostion after irradiation with visible light under oxygen-saturated environment using [18]O2 in presence of rose bengal photosensitizer using by LC/MS method; assay type: physicochemical
[17] = target: T1, DNA dC->dU-editing enzyme APOBEC-3G; assay: Inhibition of APOBEC3G (unknown origin) fluorescence-based ssDNA C-to-U deaminase assay
[18] = target: T1, DNA dC->dU-editing enzyme APOBEC-3G; assay: Inhibition of APOBEC3G (unknown origin) assessed as remaining enzyme activity at 200 uM incubated for 3 days using ssDNA oligomer 5'-6-FAM-AAA-TAT-TCC-CTA-ATA-GAT-AAT-GTG-A-TAMRA-3' by fluorescence-based deamination assay
Outline: as §2

[19] = target: T1, DNA dC->dU-editing enzyme APOBEC-3G; assay: Inhibition of APOBEC3G (unknown origin) up to 200 uM using ssDNA oligomer 5'-6-FAM-AAA-TAT-TCC-CTA-ATA-GAT-AAT-GTG-A-TAMRA-3' by fluorescence-based deamination assay
Outline: as §1

[20] = target: T1, DNA dC->dU-editing enzyme APOBEC-3G; assay: Inhibition of APOBEC3G (unknown origin) assessed as remaining enzyme activity at 200 uM incubated for 21 days using ssDNA oligomer 5'-6-FAM-AAA-TAT-TCC-CTA-ATA-GAT-AAT-GTG-A-TAMRA-3' by fluorescence-based deamination assay
Outline: as §2

[21] = target: T1, DNA dC->dU-editing enzyme APOBEC-3G; assay: Inhibition of APOBEC3G (unknown origin) up to 200 uM incubated for 3 to 72 days using ssDNA oligomer 5'-6-FAM-AAA-TAT-TCC-CTA-ATA-GAT-AAT-GTG-A-TAMRA-3' by fluorescence-based deamination assay; details: TDE = time-dependent effect
Outline: as §2

T1 sequence (Q9HC16 whole entry): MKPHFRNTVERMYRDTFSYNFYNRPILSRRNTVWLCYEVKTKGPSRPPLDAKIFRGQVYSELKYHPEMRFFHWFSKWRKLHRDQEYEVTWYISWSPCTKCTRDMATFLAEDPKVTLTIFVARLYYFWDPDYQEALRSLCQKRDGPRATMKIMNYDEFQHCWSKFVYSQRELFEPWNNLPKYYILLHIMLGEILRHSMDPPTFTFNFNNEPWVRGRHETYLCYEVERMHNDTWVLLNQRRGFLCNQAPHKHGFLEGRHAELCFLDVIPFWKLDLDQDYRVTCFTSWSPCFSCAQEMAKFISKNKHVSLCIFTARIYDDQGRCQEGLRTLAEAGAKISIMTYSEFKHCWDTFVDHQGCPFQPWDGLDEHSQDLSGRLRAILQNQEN
Chain of DNA dC->dU-editing enzyme APOBEC-3A (P31941 whole entry): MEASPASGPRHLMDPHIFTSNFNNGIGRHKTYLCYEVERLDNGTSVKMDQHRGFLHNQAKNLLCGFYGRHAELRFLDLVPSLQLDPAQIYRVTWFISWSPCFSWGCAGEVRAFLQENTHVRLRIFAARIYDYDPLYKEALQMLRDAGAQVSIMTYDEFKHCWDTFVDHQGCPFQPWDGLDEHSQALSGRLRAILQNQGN

remaining at 912 h, 10000 µM [1]: 101%
SMILES: O=C(Nc1nnc(-c2ccncc2)s1)c1cc(-c2ccco2)nc2ccccc12

remaining at 912 h, 10000 µM [1]: 83%
SMILES: Cc1ccc(-c2cc(C(=O)O)c3ccccc3n2)o1

remaining at 912 h, 10000 µM [1]: 56%
SMILES: Cc1ccc(-c2cc(C(=O)NCc3ccc4c(c3)OCO4)c3ccccc3n2)o1

remaining at 912 h, 10000 µM [1]: 102%
SMILES: Cc1ccc(-c2ccc3ccccc3n2)o1

remaining at 912 h, 10000 µM [1]: 19%
SMILES: COC(=O)c1cc(NC(=O)c2cc(-c3ccc(C)o3)nc3ccccc23)cc(C(=O)OC)c1

remaining at 912 h, 10000 µM [1]: 26%
SMILES: Cc1ccc(-c2cc(C(=O)N3CCN(S(C)(=O)=O)CC3)c3ccccc3n2)o1

remaining at 912 h, 10000 µM [1]: 55%
SMILES: Cc1ccc(-c2cc(C(=O)NC(C)C3CCCO3)c3ccccc3n2)o1 (configuration not stated)

remaining at 912 h, 10000 µM [1]: 6% | Activity [13]: 29% | Activity [14]: 29% | IC50 [15]: 2.8 µM and 9.8 µM | IC50 [17]: 10.8 µM and 50.3 µM | Activity [18]: 82% | inhibition [19]: inactive | Activity [20]: 55% | inhibition [21]: tde
SMILES: Cc1ccc(-c2cc(C(=O)Nc3nnc(-c4ccncc4)s3)c3ccccc3n2)o1
viability at 120 h, 50 µM [12]: > 85% | Drug metabolism [16]: metabolite_detected

remaining at 912 h, 10000 µM [1]: 84%
SMILES: COc1ccc(CCNC(=O)c2cc(-c3ccc(C)o3)nc3ccccc23)cc1

remaining at 912 h, 10000 µM [1]: 54%
SMILES: Cc1ccc(-c2cc(C(=O)NC3CCCCC3)c3ccccc3n2)o1

remaining at 912 h, 10000 µM [1]: 73%
SMILES: Cc1cccc(NC(=O)c2cc(-c3ccc(C)o3)nc3ccccc23)n1

remaining at 912 h, 10000 µM [1]: 82%
SMILES: Cc1ccc(-c2cc(C(=O)O)c3ccccc3c2)o1

Continued, compound first:

SMILES: O=C(O)c1cc(-c2ccco2)nc2ccccc12
remaining at 912 h, 10000 µM [1]: 69%

SMILES: O=C(O)c1ccnc(-c2ccco2)c1
remaining at 912 h, 10000 µM [1]: 92%

SMILES: c1coc(-c2ccc3ccccc3n2)c1
remaining at 912 h, 10000 µM [1]: 117%

SMILES: CC1(OO)C=CC(O)(c2cc(C(=O)Nc3nnc(-c4ccncc4)s3)c3ccccc3n2)O1 (configuration not stated)
Drug metabolism [2]: metabolite_detected | inhibition [3]: inactive | Drug metabolism [4]: metabolite_detected

SMILES: Cc1ccc(-c2cc(C(=O)Nc3nnc(-c4ccncc4)s3)c3ccccc3c2)o1
remaining at 912 h, 10000 µM [1]: 25%

SMILES: CC(=O)/C=C\C(=O)c1cc(C(=O)Nc2nnc(-c3ccncc3)s2)c2ccccc2n1
Drug metabolism [2]: metabolite_detected | IC50 [5]: 20 µM | Drug metabolism [6]: metabolite_detected | Drug metabolism [4]: metabolite_detected

SMILES: O=C(O)/C=C\C(=O)c1cc(C(=O)Nc2nnc(-c3ccncc3)s2)c2ccccc2n1
Drug metabolism [6]: metabolite_detected

SMILES: O=C(O)c1cc(-c2ccco2)cc2ccccc12
remaining at 912 h, 10000 µM [1]: 89%

SMILES: Cc1ccc(-c2cc(C(=O)Nc3nnc(-c4ccncc4)s3)ccn2)o1
remaining at 912 h, 10000 µM [1]: 34%

SMILES: O=C(Nc1nnc(-c2ccncc2)s1)c1cc(-c2ccco2)cc2ccccc12
remaining at 912 h, 10000 µM [1]: 0%

SMILES: O=C(Nc1nnc(-c2ccncc2)s1)c1ccnc(-c2ccco2)c1
remaining at 912 h, 10000 µM [1]: 90%

SMILES: O=C(Nc1nnc(-c2ccncc2)s1)c1cc(=O)[nH]c2ccccc12
Drug metabolism [7]: metabolite_detected | inhibition [8]: 50% | Drug metabolism [2]: metabolite_detected | Activity [3]: 83% | Drug metabolism [9]: metabolite_detected | Drug metabolism [10]: metabolite_detected | Drug metabolism [6]: metabolite_detected | Drug metabolism [11]: metabolite_detected

SMILES: O=C(O)c1cc(C(=O)Nc2nnc(-c3ccncc3)s2)c2ccccc2n1
Drug metabolism [2]: metabolite_detected | Activity [3]: 43% | Drug metabolism [6]: metabolite_detected | Drug metabolism [4]: metabolite_detected

SMILES: CC1(O)C=CC(OO)(c2cc(C(=O)Nc3nnc(-c4ccncc4)s3)c3ccccc3n2)O1 (configuration not stated)
Drug metabolism [2]: metabolite_detected | inhibition [3]: inactive | Drug metabolism [4]: metabolite_detected

SMILES: Nc1nnc(-c2ccncc2)s1
inhibition [3]: inactive

SMILES: O=C(NNC(=O)c1cc(-c2ccco2)nc2ccccc12)NC1CCCCC1
remaining at 912 h, 10000 µM [1]: 64%

SMILES: Cc1ccc(-c2cc(C(=O)O)ccn2)o1
remaining at 912 h, 10000 µM [1]: 85%

SMILES: O=CCC(=O)c1cc(C(=O)Nc2nnc(-c3ccncc3)s2)c2ccccc2n1
Drug metabolism [6]: metabolite_detected
